Consider 21 molecules from ChEMBL document CHEMBL3739391, “Development of a potent and selective cell penetrant Legumain inhibitor” (Bioorg Med Chem Lett, 2015).

The structures appear in SMILES notation. Activity calls are given as the source filed them. No cut-off for these calls is given here. Some results are limits rather than exact numbers.

What is called inhibition is the relative decrease from the control value, in per cent. In general, IC50 refers to the midpoint of a concentration-inhibition curve. A word on the mortality: it is the percentage killed.

The target in test [1] is T1, Legumain (Homo sapiens) (UniProt Q99538).
T1 sequence (whole entry): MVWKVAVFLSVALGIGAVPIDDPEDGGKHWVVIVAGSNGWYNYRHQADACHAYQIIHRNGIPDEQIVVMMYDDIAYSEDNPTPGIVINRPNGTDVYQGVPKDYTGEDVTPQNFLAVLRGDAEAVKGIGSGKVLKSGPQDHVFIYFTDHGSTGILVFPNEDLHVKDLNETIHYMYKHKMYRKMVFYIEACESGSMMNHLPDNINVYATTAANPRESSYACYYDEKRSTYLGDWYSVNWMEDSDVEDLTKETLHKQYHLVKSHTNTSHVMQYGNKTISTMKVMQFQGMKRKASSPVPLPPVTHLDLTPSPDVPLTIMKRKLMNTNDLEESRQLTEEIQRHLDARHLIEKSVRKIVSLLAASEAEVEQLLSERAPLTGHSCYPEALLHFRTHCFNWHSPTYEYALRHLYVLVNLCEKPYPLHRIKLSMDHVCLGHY
In words: Inhibition of legumain in human MCF7 cells using Z-Ala-Ala-Asn-MCA substrate at 30 uM incubated for 24 hrs by microplate reader analysis. In kind it is cell-based. The gist of the method: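 MCF7 cells incubated with compound at 37 °C for 24 h. Media then removed, cells washed with assay buffer and lysed. Intracellular legumain activity read in the lysate with fluorogenic substrate. Run in triplicate.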

The target of a further test is T2, Legumain (Homo sapiens, UniProt Q99538).
T2 sequence (Q99538 whole entry): T1 sequence (whole entry)
Description: Inhibition of recombinant human legumain using Z-Ala-Ala-Asn-MCA substrate measured every 2 mins for 60 mins by microplate reader analysis.

Another test concerns the target Caspase-8 (Homo sapiens, UniProt Q14790). In words: Inhibition of recombinant caspase 8 (unknown origin) using IETD-AFC fluorogenic substrate.
The nature of test [2]: Cytotoxicity against human PC3 cells assessed as cell viability at 30 uM incubated for 96 hrs by MTT assay. In kind it is functional. Particulars: PC-3, 96 h, read-out: Activity. The gist of the method:
(§1)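 MTT viability read-out after 96 h exposure. Compared with DMSO vehicle control. n = 6.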
In general terms: Tetrazolium assays rely on reduction of a dye to a coloured formazan, in cell work by metabolically active cells.

In test [3] the test system is MCF7. Description: Antimetastatic activity in human MCF7 cells assessed as inhibition of colony formation efficiency at 5 uM after 2 weeks by soft agar anchorage-independent growth assay. The class given is functional. Particulars: MCF7, 336 h. The gist of the method: (§2)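 Soft agar anchorage-independent colony formation in MCF7 and PC3 cells over 2 weeks. Compound and media refreshed every 4 days. Colonies quantified relative to DMSO vehicle-treated cells. n = 5.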

The target in test [4] is T1, Legumain (Homo sapiens). In words: Inhibition of legumain in human MCF7 cells using Z-Ala-Ala-Asn-MCA substrate at 30 uM incubated for 48 hrs by microplate reader analysis. In kind it is cell-based.
The next test has as its system T47D. In words: Cytotoxicity against human T47D cells assessed as cell viability at 30 uM incubated for 96 hrs by MTT assay. In kind it is functional. Particulars: read-out: Activity. A digest of the protocol: as §1
The next test concerns the target Cathepsin B (Homo sapiens, UniProt P07858). Description: Inhibition of recombinant cathepsin B (unknown origin) using Z-Leu-Arg-AMC fluorogenic substrate.
A short description of test [5]: Cytotoxicity against human MCF10A cells assessed as cell death at 150 uM incubated for 96 hrs by MTT assay. In kind it is functional. The conditions noted are these: MCF-10A.
Test [6] has as its system MCF7. In words: Cytotoxicity against human MCF7 cells assessed as cell death at 30 uM incubated for 96 hrs by MTT assay. The conditions noted are these: MCF7, 96 h. In kind it is functional. The gist of the method: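 MCF7 breast cancer cells were exposed to compound for 96 h, with DMSO vehicle as the control. Viability was read by MTT assay, n = 6.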
Test [7] in a line: Antimetastatic activity in human PC3 cells assessed as inhibition of colony formation efficiency at 2.5 uM after 2 weeks by soft agar anchorage-independent growth assay. Particulars: PC-3, 336 h. The class given is functional. A digest of the protocol:
as §2

The target in a further test is Cathepsin S (Homo sapiens, UniProt P25774). In words: Inhibition of recombinant cathepsin S (unknown origin) using ZVVR-AMC fluorogenic substrate.
The next test has as its target T3, Caspase-3 (Homo sapiens, UniProt P42574).
T3 sequence (P42574 whole entry): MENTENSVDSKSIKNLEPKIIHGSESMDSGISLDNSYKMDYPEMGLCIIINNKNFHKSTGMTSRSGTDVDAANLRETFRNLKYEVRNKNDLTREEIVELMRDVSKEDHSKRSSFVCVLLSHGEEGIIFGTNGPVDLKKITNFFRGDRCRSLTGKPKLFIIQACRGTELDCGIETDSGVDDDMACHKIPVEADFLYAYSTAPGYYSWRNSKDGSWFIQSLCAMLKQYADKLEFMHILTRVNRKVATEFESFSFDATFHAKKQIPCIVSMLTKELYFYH
Description: Inhibition of recombinant caspase 3 (unknown origin) using DEVD-AFC fluorogenic substrate.

Test [8] can be described thus: Cytotoxicity against human DU145 cells assessed as cell viability at 30 uM incubated for 96 hrs by MTT assay. In kind it is functional. Particulars: DU-145, 96 h, read-out: Activity. The gist of the method: as §1
Test [9] concerns the target T4, Ubiquitin carboxyl-terminal hydrolase 17 (Homo sapiens, UniProt Q6R6M4).
T4 sequence (Q6R6M4 whole entry): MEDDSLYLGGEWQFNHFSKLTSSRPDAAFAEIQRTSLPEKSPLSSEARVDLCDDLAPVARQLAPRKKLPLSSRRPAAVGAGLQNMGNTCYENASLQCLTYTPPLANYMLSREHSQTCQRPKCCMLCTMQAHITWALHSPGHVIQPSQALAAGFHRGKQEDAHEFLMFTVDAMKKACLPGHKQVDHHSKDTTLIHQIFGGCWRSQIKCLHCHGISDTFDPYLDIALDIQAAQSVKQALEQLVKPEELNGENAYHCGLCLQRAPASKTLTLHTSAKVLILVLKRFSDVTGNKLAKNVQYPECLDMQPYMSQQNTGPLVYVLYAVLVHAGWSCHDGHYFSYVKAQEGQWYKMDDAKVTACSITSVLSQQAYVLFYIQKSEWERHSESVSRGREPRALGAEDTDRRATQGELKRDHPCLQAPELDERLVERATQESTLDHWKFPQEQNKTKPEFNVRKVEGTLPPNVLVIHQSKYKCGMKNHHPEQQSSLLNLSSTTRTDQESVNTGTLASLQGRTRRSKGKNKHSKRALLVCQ
Description: Inhibition of USP17 in human HEK293T cells using fluorogenic substrate ub-rhodamine110 preincubated for 30 mins followed by substrate addition measured every 4 mins for 1 hr by microplate reader analysis. The class given is cell-based, HEK-293T.

Cathepsin S, sequence (P25774 whole entry): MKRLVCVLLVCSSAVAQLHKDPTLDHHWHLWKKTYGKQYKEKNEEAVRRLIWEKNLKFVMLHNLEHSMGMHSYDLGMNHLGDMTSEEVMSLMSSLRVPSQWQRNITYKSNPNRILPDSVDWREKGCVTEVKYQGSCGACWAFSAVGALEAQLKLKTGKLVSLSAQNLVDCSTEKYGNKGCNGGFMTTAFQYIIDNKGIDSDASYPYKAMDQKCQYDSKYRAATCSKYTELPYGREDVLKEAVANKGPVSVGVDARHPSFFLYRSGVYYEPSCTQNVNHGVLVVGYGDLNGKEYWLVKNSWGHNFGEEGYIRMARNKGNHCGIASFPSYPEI
Caspase-8, sequence (Q14790 217-374 limits assumed): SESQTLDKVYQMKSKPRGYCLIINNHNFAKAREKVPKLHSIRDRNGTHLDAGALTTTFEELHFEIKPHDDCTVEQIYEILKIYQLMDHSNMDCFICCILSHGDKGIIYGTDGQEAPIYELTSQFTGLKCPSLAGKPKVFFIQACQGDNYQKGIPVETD
Caspase-8, sequence (Q14790 385-479 limits assumed): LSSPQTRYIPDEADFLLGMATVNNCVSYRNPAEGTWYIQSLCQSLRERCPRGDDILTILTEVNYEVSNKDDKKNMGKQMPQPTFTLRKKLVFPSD

Turning to `N#C[C@H](CC(N)=O)NC(=O)[C@@H]1CCCN1S(=O)(=O)c1ccc(-c2ccc3c(c2)OCO3)cc1`, the inhibition on Legumain (Homo sapiens) [1] is 49%. The half-maximal inhibitory concentration (IC50) at Legumain was determined as 49 nM.
On the same counts, the results for `N#C[C@H](CC(N)=O)NC(=O)[C@@H]1CCCN1S(=O)(=O)c1ccc(Cl)cc1Cl` are 0% and 593 nM.
The molecule `N#C[C@H](CC(N)=O)NC(=O)[C@@H]1CCCN1S(=O)(=O)c1ccc(C(F)(F)F)cc1` displayed an inhibition at Legumain (Homo sapiens) [1] of 0%. At Legumain, the IC50 turned out to be 332 nM.
On Legumain (Homo sapiens) [1], `CC(C)c1ccc(-c2ccc(S(=O)(=O)N3CCC[C@H]3C(=O)N[C@H](C#N)CC(N)=O)cc2)cc1` gave an inhibition of 75%. Moreover, the IC50 on Legumain turned out to be 5 nM.
The molecule `N#C[C@H](CC(N)=O)NC(=O)[C@@H]1CCCN1S(=O)(=O)c1ccc(F)cc1` yielded an inhibition on Legumain (Homo sapiens) [1] of 0%. Further, the 50% inhibitory concentration (IC50) at Legumain is 269 nM.
On the same counts, the results for `N#C[C@H](CC(N)=O)NC(=O)[C@@H]1CCCN1S(=O)(=O)c1ccc(-c2cccc(F)c2)cc1` are 42% and 47 nM.
Turning to `CC(C)Oc1ccc(-c2ccc(S(=O)(=O)N3CCC[C@H]3C(=O)N[C@H](C#N)CC(N)=O)cc2)cc1`, on Legumain (Homo sapiens) [1], the inhibition stood at 49%. Besides, on Legumain, the concentration for half-maximal inhibition (IC50) is 969 nM.
Turning to `N#C[C@H](CC(N)=O)NC(=O)[C@@H]1CCCN1S(=O)(=O)c1ccc(-c2ccc(Cl)cc2)cc1`, the inhibition against Legumain (Homo sapiens) [1] was 64%. Also, on Legumain, the IC50 was 45 nM.
Take `N#C[C@H](CC(N)=O)NC(=O)[C@@H]1CCCN1S(=O)(=O)c1ccc(-c2ccccc2Cl)cc1`: the inhibition on Legumain (Homo sapiens) [1] is 29%. Further, the IC50 on Legumain stood at 35 nM.
With `COc1ccc(S(=O)(=O)N2CCC[C@H]2C(=O)N[C@H](C#N)CC(N)=O)cc1`, at Legumain, the IC50 is above 10000 nM.
On to `N#C[C@H](CC(N)=O)NC(=O)[C@@H]1CCCN1S(=O)(=O)c1ccc(Cl)cc1`, for which the inhibition on Legumain (Homo sapiens) [1] is 0%. Also, on Legumain, the half-maximal inhibitory concentration (IC50) was determined as 73 nM.
On to `N#C[C@H](CC(N)=O)NC(=O)[C@@H]1CCCN1S(=O)(=O)c1ccc(-c2ccc(C(F)(F)F)cc2)cc1`, for which the inhibition on Legumain (Homo sapiens) [1] stood at 52%. Further, on Legumain, the IC50 stood at 121 nM.
Consider `N#C[C@H](CC(N)=O)NC(=O)[C@@H]1CCCN1S(=O)(=O)c1ccc(Br)cc1`, for which the inhibition against Legumain (Homo sapiens) [1] was found to be 0%. For the same molecule, the IC50 on Legumain stood at 282 nM.
On Legumain (Homo sapiens) [1], `N#Cc1ccc(-c2ccc(S(=O)(=O)N3CCC[C@H]3C(=O)N[C@H](C#N)CC(N)=O)cc2)cc1` displayed an inhibition of 0%. In addition, the IC50 on Legumain is 33 nM.
For the molecule `CC(C)(C)c1ccc(-c2ccc(S(=O)(=O)N3CCC[C@H]3C(=O)N[C@H](C#N)CC(N)=O)cc2)cc1`, the IC50 on Caspase-8 is above 50000 nM; on Cathepsin B, above 50000 nM; on Cathepsin S, above 50000 nM; at Caspase-3 it was above 50000 nM; in [9], above 50000 nM; on Legumain, 71 nM. Further, the inhibition against Legumain (Homo sapiens) [1] turned out to be 90%. In addition, the viability at 30 µM (in [2]; in the test on T47D; in test [8]) was above 50% throughout. Besides, the inhibition at 5 µM in the test on MCF7 [3] turned out to be 50%. In addition, the inhibition result at Legumain (Homo sapiens) [4] is “Active”. Further, in test [5], the mortality at 150 µM came out at 0%. In the test with MCF7 [6], the mortality at 30 µM came to 81%. Also, in test [7], the inhibition at 2.5 µM stood at 50%.
On to `Cc1ccc(-c2ccc(S(=O)(=O)N3CCC[C@H]3C(=O)N[C@H](C#N)CC(N)=O)cc2)cc1`, for which, at Legumain (Homo sapiens) [1], the inhibition was 0%. Further, the IC50 at Legumain came to 32 nM.
For the molecule `CCOc1ccc(-c2ccc(S(=O)(=O)N3CCC[C@H]3C(=O)N[C@H](C#N)CC(N)=O)cc2)cc1`, the inhibition against Legumain (Homo sapiens) [1] is 90%. Moreover, the IC50 on Legumain is 73 nM.
Turning to `COc1ccc(-c2ccc(S(=O)(=O)N3CCC[C@H]3C(=O)N[C@H](C#N)CC(N)=O)cc2)cc1`, the half-maximal inhibitory concentration (IC50) on Caspase-8 is above 50000 nM; on Cathepsin B it was above 50000 nM; at Cathepsin S it was above 50000 nM; on Caspase-3, above 50000 nM; in [9], above 50000 nM; at Legumain it was 6 nM. Moreover, the inhibition against Legumain (Homo sapiens) [1] worked out at 90%. In addition, the mortality at 150 µM in test [5] was 0%. Further, the mortality at 30 µM with MCF7 [6] was 58%.
For `N#C[C@H](CC(N)=O)NC(=O)[C@@H]1CCCN1S(=O)(=O)c1ccc(-c2ccccc2)cc1`, the IC50 was above 50000 nM on Caspase-8; above 50000 nM at Cathepsin B; above 50000 nM at Cathepsin S; above 50000 nM at Caspase-3; above 50000 nM in test [9]; 12 nM at Legumain. In addition, on Legumain (Homo sapiens) [1], the inhibition turned out to be 47%. Moreover, in [5], the mortality at 150 µM came out at 0%. Besides, the mortality at 30 µM in the test on MCF7 [6] was 45%.
`N#C[C@H](CC(N)=O)NC(=O)[C@@H]1CCCN1S(=O)(=O)c1ccc(-c2ccc(F)cc2)cc1` yielded an inhibition at Legumain (Homo sapiens) [1] of 40%. For the same molecule, the IC50 at Legumain turned out to be 33 nM.
Taken in the same sequence, the figures for `CCc1ccc(-c2ccc(S(=O)(=O)N3CCC[C@H]3C(=O)N[C@H](C#N)CC(N)=O)cc2)cc1` were 42% and 71 nM.
